Compounds with a hit are over-represented: about 0.79% of the library has one in this group of screens.
hIAP inh = human IAP inhibition. purified IAP, CDP-Star luminescence, 30 min. inhibition, % at 10 µM. actives 0.12% (n = 330,000). AID 2544;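 active means inhibition reaching a set limit with compound at 10 µM in the primary screen, cut at about 35% in these data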;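 further: plate controls were DMSO wells with enzyme for no effect and no-enzyme buffer wells for full effect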
Target sequence (P09923 whole entry, looked up): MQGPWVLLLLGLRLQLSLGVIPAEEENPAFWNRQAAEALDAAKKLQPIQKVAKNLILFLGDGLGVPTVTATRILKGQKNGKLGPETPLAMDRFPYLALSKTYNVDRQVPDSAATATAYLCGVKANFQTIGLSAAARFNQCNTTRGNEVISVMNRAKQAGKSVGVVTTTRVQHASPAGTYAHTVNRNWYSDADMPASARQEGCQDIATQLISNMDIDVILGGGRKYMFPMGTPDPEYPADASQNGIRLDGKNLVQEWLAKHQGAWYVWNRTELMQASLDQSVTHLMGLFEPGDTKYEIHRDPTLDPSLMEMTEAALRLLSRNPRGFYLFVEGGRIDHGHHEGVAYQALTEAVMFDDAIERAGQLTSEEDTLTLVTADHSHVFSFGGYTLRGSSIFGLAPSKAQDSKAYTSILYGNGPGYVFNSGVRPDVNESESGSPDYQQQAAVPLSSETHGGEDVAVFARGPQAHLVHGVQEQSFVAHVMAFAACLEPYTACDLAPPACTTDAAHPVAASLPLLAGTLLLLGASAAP
mIAP act = increases mouse intestinal alkaline phosphatase activity; activation factor at 10 µM; muIAP, CDP-Star luminescence, 30 min; stronger effect = higher value; 1 = vehicle-only enzyme signal, 0 = enzyme-free wells; AID 2805; actives 0.24% (n = 330,000);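 active means activation factor of at least 2 at 20 µM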
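System: mouse IAP enzyme. Reagent: CDP-Star chemiluminescent phosphatase substrate. Benchmarks: DMSO wells, no-enzyme wells. Times: 30 min enzyme-substrate-compound incubation at room temperature. Detection: luminescence from enzymatic CDP-Star hydrolysis. Doses: test compounds delivered from DMSO solution.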
mIAP inh = mouse IAP inhibition; purified mouse IAP, CDP-Star luminescence, 30 min; inhibition, % at 10 µM; actives 0.2% (n = 330,000); AID 2806;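 active means inhibition of at least 40% at 10 µM in the primary screen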;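 further: plate controls were DMSO with enzyme for no effect and no enzyme wells for full effect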
bIAP act = increases bovine intestinal alkaline phosphatase activity; activation factor at 20 µM; actives 0.17% (n = 200,000); purified bovine IAP, CDP-star luminescence, 30 min; stronger effect = higher value; fold of DMSO-control signal, blank-subtracted;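 active means activation factor of 2 or more at 20 µM, a signal rise over negative controls twice the positive control's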
bIAP inh = blocks bovine intestinal alkaline phosphatase activity; inhibition, % at 20 µM; purified bovine IAP, CDP-star luminescence, 30 min; AID 1019; 190,000 tested, under 10 active;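 active means over 50% inhibition of intestinal alkaline phosphatase at 20 µM in the single-dose screen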
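Incubation: 30 min reaction at room temperature / Material: purified bovine intestinal alkaline phosphatase (IAP) enzyme / Input: enzyme at 1/65,000,000 dilution / Dosing: 20 µM single dose / Signal: CDP-star luminescence signal / Reagent: CDP-star chemiluminescent phosphatase substrate, 30 µM final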
hIAP act = increases human intestinal alkaline phosphatase activity. activation factor at 10 µM. P09923. purified human IAP, CDP-Star luminescence, 30 min; stronger effect = higher value; 1 = vehicle-only enzyme, 0 = enzyme-free background. actives 0.16% (n = 330,000);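 active means activation factor of the enzyme at least 2-fold when tested at 20 µM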
An asterisk follows results filed as active; i = inactive; nt = not tested or not shown.

SMILES	hIAP inh	mIAP act	mIAP inh	bIAP act	bIAP inh	hIAP act
O=C(NCCCn1ccnc1)c1cn(-c2ccccc2)nc1-c1ccc(F)cc1	-20.8	1.28	-28.3	2.2*	-115.1	1.21
O=C(Nc1ccc(N2CCOCC2)cc1)c1ccc2nc(-c3ccco3)c(-c3ccco3)nc2c1	-18.3	0.921	7.9	0.9	14.2	1.18
Cc1cc(=O)n2[nH]c(-c3ccc(F)cc3)cc2n1	-8.9	0.937	6.3	1	-0.3	1.09
Cc1[nH]c2ccc(-c3nnc(SCC(=O)c4ccc(F)cc4)o3)cc2c1C	-18.1	0.433	56.7*	1	2.3	1.18
Cc1ccc(S(=O)(=O)N2CCN(CC(=O)Nc3ccc4c(c3)CCC4)CC2)cc1C	-9.2	1.19	-18.8	1	-2.5	1.09
Cc1ccc(SCCNC(=S)Nc2ccc(C)c(C)c2)cc1	-10.7	2.79*	-178.7	0.9	7.6	1.11
COc1ccc(C(C(=O)NC2CCCC2)N(C(=O)c2snc(-c3ccc(F)cc3)c2N)c2ccc(F)cc2)cc1 (stereo unspecified)	-5.6	0.924	7.6	0.9	5.2	1.06
CCN(CCNC(=O)C1CCN(Cc2nc(-c3ccc(Cl)cc3)oc2C)CC1)c1ccccc1	13.3	1.35	-35.4	1.6	-59.6	0.867
Cc1ccc(NC(=O)Nc2ccc3c(c2)N(C)C(=O)CS3)cc1C	-28.1	3.09*	-208.9	1	-4.8	1.28
CCN(CC(=O)NCc1ccc(F)cc1)Cc1nc2ccccc2c(=O)[nH]1	-4.6	1.15	-15.3	2*	-100.1	1.05
Cc1ccc(C(NC(=O)NC(C)c2ccccc2)C(Cl)(Cl)Cl)cc1F (stereo unspecified)	12.9	13.8*	i	0.7	25.6	0.871
CC(=O)Nc1ccc(S(=O)(=O)NCCC(=O)OC(C)C(=O)NC2(C#N)CCCCC2)cc1 (stereo unspecified)	3.3	0.932	6.8	nt	nt	0.967
O=C(O)c1cc(O)c2c(c1)C(=O)c1cc(O)cc(O)c1C2=O	17.1	0.599	40.1*	0.9	13.2	0.829
Cc1oc2c(Cl)c(Cl)c(O)c(CN(C)C)c2c1C(=O)c1ccc(Cl)cc1	-16.5	0.971	2.9	nt	nt	1.17
COc1ccc(N(CC(=O)Nc2ccc(Cc3ccncc3)cc2)S(=O)(=O)c2ccccc2)cc1	-22.2	2.35*	-135.4	nt	nt	1.22
CC(=O)Nc1ccc(C(=O)CSc2nnnn2C2CCCC2)cc1	-4.0	0.986	1.4	0.9	14.4	1.04
Cc1nn(Cc2ccc(F)cc2)c(C)c1NC(=O)C1c2ccccc2Oc2ccccc21	-19.9	2.88*	-188.1	0.8	18.1	1.2
Cn1c(=O)c(S(=O)C2CCCCC2)c(O)c2ccccc21 (stereo unspecified)	1.3	1.03	-3.4	nt	nt	0.987
Cc1ccc(S(=O)(=O)N2CCN(C(=O)C3CCCC3)CC2)cc1C	7.6	0.994	0.6	nt	nt	0.924
CCOC(=O)/C(C#N)=C/c1c(N2CCN(CC)CC2)nc2c(C)cccn2c1=O	-2.5	0.967	3.3	nt	nt	1.02
FC(F)(F)c1cccc(NC(=S)NCc2ccc(Cl)cc2)c1	-5.7	2.7*	-170.0	0.9	10.3	1.06
CCN(CC)S(=O)(=O)c1ccc(N2CCN(C)CC2)c(NC(=O)Nc2ccc(C)cc2)c1	-76.8	2.01*	-100.7	nt	nt	1.77
CCN(CC)CCn1c(NCc2nc3ccccc3n2Cc2ccccc2)nc2ccccc21	4.0	1.45	-45.0	2*	-100.8	0.96
Cc1ccc(NC(=S)NC2CC3CCCC(C2)N3Cc2cccs2)cc1 (stereo unspecified)	-34.4	4.18*	-317.9	2*	-95.3	1.34
Cc1oc2ccc(O)cc2c1C(=O)c1ccc([N+](=O)[O-])cc1	-8.0	0.712	28.8	0.9	8.2	1.08
SMILES	hIAP inh	mIAP act	mIAP inh	bIAP act	bIAP inh	hIAP act
NC1=NC2(CCCCC2)n2c(nc3ccccc32)N1	1.2	1.04	-3.9	2.2*	-116.8	0.988
O=S(=O)(c1ccc(NC(=S)Nc2ccccc2)cc1)N1CCOCC1	-6.1	1.01	-1.2	1	1.7	1.06
Cc1ccc2[nH]c(=O)c(C(c3nnnn3CCc3ccccc3)N3CCOCC3)cc2c1 (stereo unspecified)	3.8	0.541	45.9*	1	3.8	0.962
N#Cc1cc2c(nc1SCc1ccccc1)CCCCC2	24.5	1.01	-1.1	0.6	36.3	0.755
CCOc1cc(/C=C/C(=O)OCC(=O)NCc2ccco2)cc(Cl)c1OC	-4.9	0.845	15.5	nt	nt	1.05
Cc1nn(-c2ccccc2)c(C)c1C(=O)OC(C)C(=O)NC1CCCCC1C (stereo unspecified)	-6.6	0.99	1.0	nt	nt	1.07
Cc1cc(C(=O)OCC(=O)Nc2ccccc2[N+](=O)[O-])c2ccccc2n1	14.7	1.04	-4.3	2.1*	-108.5	0.853
CN(C)c1ccc(N=Nc2cccc(F)c2)cc1	4.6	0.882	11.8	nt	nt	0.954
O=C1C2CCCN2C(=O)N1CCN1CCN(CCO)CC1 (stereo unspecified)	2.2	1.05	-4.8	2.7*	-172.7	0.978
CN(C)S(=O)(=O)c1cccc(-c2nn(-c3ccccc3)cc2/C=C2\SC(=S)NC2=O)c1	nt	nt	nt	2.1*	-108.0	nt
CC(=O)c1ccc(N2CCN(CC(=O)NC(=O)NCc3ccccc3)CC2)cc1	6.9	0.929	7.1	nt	nt	0.931
CCOc1ccc(NS(=O)(=O)c2csc(C(N)=O)c2)cc1	-2.7	1.03	-2.6	nt	nt	1.03
Cc1ccc(NC(C#N)c2ccccc2OCc2ccccc2)cc1 (stereo unspecified)	-5.6	1.04	-4.5	1	1.0	1.06
Cc1ccc(-n2c(SCC(=O)N3CCCCC3)nc(O)c(Cc3ccccc3)c2=O)cc1	-2.1	0.996	0.4	nt	nt	1.02
Cc1ccc(N(CC(O)CN2C(=O)NC(C)(C)C2=O)S(=O)(=O)c2ccc(C)cc2)cc1 (stereo unspecified)	7.3	1.04	-4.2	nt	nt	0.927
c1ccc(-c2c(-c3ccccc3)n(Cc3ccco3)c3ncnc(NCCCn4ccnc4)c23)cc1	2.6	1.07	-7.2	49.1*	i	0.974
COc1ccc(OC)c(S(=O)(=O)N2CCC(C(=O)Nc3cccc(C(F)(F)F)c3)CC2)c1	-10.8	2.56*	-156.3	1	-0.4	1.11
O=C(Nc1ccccc1)Nc1ccccc1Br	-16.5	1.52	-52.5	1	-1.6	1.17
O=[N+]([O-])c1c(NCCCO)cc(SCc2ccco2)c2nonc12	-8.4	0.455	54.5*	0.9	5.1	1.08
Cc1ccc(OCC(=O)NCCCNC(=O)c2cnccn2)cc1C	-10.1	1.04	-3.8	nt	nt	1.1
N#Cc1sc2nc(C3CC3)cc(-c3ccccc3)c2c1N	-29.1	1.14	-14.2	0.9	14.9	1.29
c1ccc(-c2csc(NC3CCCCC3)n2)cc1	20.4	0.961	3.9	nt	nt	0.796
COc1ccc(-n2c(=O)c3ccccc3n(CC(=O)NCc3ccco3)c2=O)cc1	6.4	0.985	1.5	1.1	-10.3	0.936

Screening results from PubChem.
